Values belong to the molecule of their own block, whether it stands above or below them.
Columns and labels:
[1] = molecular target: Dual specificity mitogen-activated protein kinase kinase 1 (Homo sapiens) (UniProt Q02750); assay: Inhibition of MKK1 assessed as remaining enzyme activity at 1 uM relative to DMSO
Procedure, shortened: (§1)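 Radiometric kinase assay run robotically at room temperature for 30 min. Contained 10 mM magnesium acetate and [γ-33P]ATP (800 cpm/pmol) at 5, 20 or 50 μM, chosen per kinase to be at or below its ATP Km. Reactions were started with MgATP, stopped with orthophosphoric acid and spotted onto P81 filters. Result is mean % activity of duplicates at one inhibitor concentration versus DMSO control.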

[2] = molecular target: Ephrin type-B receptor 6 (Homo sapiens) (UniProt O15197); assay: Binding affinity to EPHB6 assessed as percentage of kinase remaining bound to the bead at 1 uM by T7 phage display based binding assay
Procedure, shortened: (§2)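 Competition binding assay run by a contract lab. Each kinase was expressed as a fusion to T7 phage, full-length for small kinases and catalytic domain for large ones. Phage were mixed with an immobilized known kinase inhibitor on streptavidin magnetic beads and with test compound at a single 1 μM. Kinase/phage still bound to the beads was quantified by qPCR and expressed as % of DMSO control.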

[3] = molecular target: Serine/threonine-protein kinase PAK 6 (Homo sapiens) (UniProt Q9NQU5); assay: Inhibition of PAK6 assessed as remaining enzyme activity at 1 uM relative to DMSO; procedure, shortened: as §1
[4] = molecular target: Dual specificity tyrosine-phosphorylation-regulated kinase 3 (Homo sapiens) (UniProt O43781); assay: Inhibition of DYRK3 assessed as remaining enzyme activity at 1 uM relative to DMSO
Procedure, shortened: (§3)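 Radiometric kinase assay run robotically at room temperature for 30 min, linear in time and enzyme. Conditions: 10 mM magnesium acetate, [γ-33P]ATP (800 cpm/pmol) at 5, 20 or 50 μM per kinase, at or below its ATP Km. Started with MgATP and stopped with orthophosphoric acid, then spotted on P81 filters. Reported as mean % activity of duplicates versus DMSO controls.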

[5] = molecular target: Myosin light chain kinase, smooth muscle (Homo sapiens) (UniProt Q15746); assay: Inhibition of SmMLCK assessed as remaining enzyme activity at 1 uM relative to DMSO
[6] = molecular target: Fibroblast growth factor receptor 3 (Homo sapiens) (UniProt P22607); assay: Binding affinity to FGFR3 assessed as percentage of kinase remaining bound to the bead at 1 uM by T7 phage display based binding assay; procedure, shortened: as §2
[7] = molecular target: Serine/threonine-protein kinase PLK1 (Homo sapiens) (UniProt P53350); assay: Inhibition of PLK1 assessed as remaining enzyme activity at 1 uM relative to DMSO
[8] = molecular target: Serine/threonine-protein kinase TBK1 (Homo sapiens) (UniProt Q9UHD2); assay: Inhibition of TBK1 assessed as remaining enzyme activity at 1 uM relative to DMSO
[9] = molecular target: Serine/threonine-protein kinase SIK3 (Homo sapiens) (UniProt Q9Y2K2); assay: Binding affinity to QSK assessed as percentage of kinase remaining bound to the bead at 1 uM by T7 phage display based binding assay; procedure, shortened: as §2
[10] = molecular target: Eukaryotic elongation factor 2 kinase (Homo sapiens) (UniProt O00418); assay: Inhibition of EF2K assessed as remaining enzyme activity at 1 uM relative to DMSO; procedure, shortened: as §3
[11] = molecular target: MAP kinase-activated protein kinase 2 (Homo sapiens) (UniProt P49137); assay: Inhibition of MAPKAPK2 assessed as remaining enzyme activity at 1 uM relative to DMSO; procedure, shortened: as §1
[12] = molecular target: SRSF protein kinase 1 (Homo sapiens) (UniProt Q96SB4); assay: Inhibition of SRPK1 assessed as remaining enzyme activity at 1 uM relative to DMSO
[13] = molecular target: Receptor tyrosine-protein kinase erbB-3 (Homo sapiens) (UniProt P21860); assay: Binding affinity to ERBB3 assessed as percentage of kinase remaining bound to the bead at 1 uM by T7 phage display based binding assay; procedure, shortened: as §2
[14] = molecular target: Protein kinase C zeta type (Homo sapiens) (UniProt Q05513); assay: Inhibition of PKCzeta assessed as remaining enzyme activity at 1 uM relative to DMSO
[15] = molecular target: Receptor-interacting serine/threonine-protein kinase 2 (Homo sapiens) (UniProt O43353); assay: Binding affinity to RIPK2 assessed as percentage of kinase remaining bound to the bead at 1 uM by T7 phage display based binding assay; procedure, shortened: as §2
[16] = molecular target: Tyrosine-protein kinase BTK (Homo sapiens) (UniProt Q06187); assay: Inhibition of BTK assessed as remaining enzyme activity at 3 uM relative to DMSO
Procedure, shortened: (§4)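 Dundee kinase panel, radiometric: [γ-33P]ATP (800 cpm/pmol) at 5, 20 or 50 μM, at or below each kinase's ATP Km; 10 mM magnesium acetate; robotic, room temperature, 30 min. Reactions started with MgATP, stopped with orthophosphoric acid, spotted onto P81 filters. Inhibitor tested at a single concentration; mean % activity of duplicates relative to DMSO control.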

[17] = molecular target: 3-phosphoinositide-dependent protein kinase 1 (Homo sapiens) (UniProt O15530); assay: Inhibition of PDK1 assessed as remaining enzyme activity at 3 uM relative to DMSO
[18] = molecular target: Serine/threonine-protein kinase Nek2 (Homo sapiens) (UniProt P51955); assay: Inhibition of NEK2alpha assessed as remaining enzyme activity at 3 uM relative to DMSO; procedure, shortened: as §1
[19] = molecular target: Serine/threonine-protein kinase pim-2 (Homo sapiens) (UniProt Q9P1W9); assay: Inhibition of PIM2 assessed as remaining enzyme activity at 3 uM relative to DMSO; procedure, shortened: as §1
[20] = molecular target: Mitogen-activated protein kinase 9 (Homo sapiens) (UniProt P45984); assay: Inhibition of JNK2 assessed as remaining enzyme activity at 3 uM relative to DMSO; procedure, shortened: as §4
[21] = Inhibition of AMPK assessed as remaining enzyme activity at 3 uM relative to DMSO
Procedure, shortened: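 Panel assay run robotically at room temperature for 30 min with 10 mM magnesium acetate and [γ-33P]ATP (800 cpm/pmol) at 5, 20 or 50 μM, chosen per kinase to be at or below its ATP Km. Reactions were started with MgATP, stopped with orthophosphoric acid and spotted on P81 filters. Activity is the mean of duplicates at a single inhibitor concentration, as % of DMSO control.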

[22] = molecular target: Mitogen-activated protein kinase kinase kinase 9 (Homo sapiens) (UniProt P80192); assay: Inhibition of MLK1 assessed as remaining enzyme activity at 3 uM relative to DMSO; procedure, shortened: as §1
[23] = molecular target: Calcium/calmodulin-dependent protein kinase kinase 2 (Homo sapiens) (UniProt Q96RR4); assay: Inhibition of CAMKKbeta assessed as remaining enzyme activity at 3 uM relative to DMSO; procedure, shortened: as §4
[24] = molecular target: Mitogen-activated protein kinase 13 (Homo sapiens) (UniProt O15264); assay: Inhibition of p38delta assessed as remaining enzyme activity at 3 uM relative to DMSO
[25] = molecular target: Mitogen-activated protein kinase 12 (Homo sapiens) (UniProt P53778); assay: Inhibition of p38-gamma assessed as remaining enzyme activity at 3 uM relative to DMSO
[26] = molecular target: Serine/threonine-protein kinase Sgk1 (Homo sapiens) (UniProt O00141); assay: Inhibition of SGK1 assessed as remaining enzyme activity at 3 uM relative to DMSO
[27] = molecular target: Proto-oncogene tyrosine-protein kinase Src (Homo sapiens) (UniProt P12931); assay: Inhibition of Src assessed as remaining enzyme activity at 3 uM relative to DMSO

Dual specificity mitogen-activated protein kinase kinase 1 (Homo sapiens), sequence (Q02750 whole entry): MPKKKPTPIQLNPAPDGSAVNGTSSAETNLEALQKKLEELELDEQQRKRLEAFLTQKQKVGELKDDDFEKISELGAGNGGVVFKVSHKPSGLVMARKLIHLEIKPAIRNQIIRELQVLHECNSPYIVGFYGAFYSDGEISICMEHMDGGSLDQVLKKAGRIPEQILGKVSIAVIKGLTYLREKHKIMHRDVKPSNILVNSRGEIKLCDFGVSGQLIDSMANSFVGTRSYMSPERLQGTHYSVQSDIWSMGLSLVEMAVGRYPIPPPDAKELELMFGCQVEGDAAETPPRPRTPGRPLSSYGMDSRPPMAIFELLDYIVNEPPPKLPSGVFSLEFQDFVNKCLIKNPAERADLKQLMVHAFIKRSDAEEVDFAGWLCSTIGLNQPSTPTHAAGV
Mitogen-activated protein kinase 9 (Homo sapiens), sequence (P45984 whole entry, looked up): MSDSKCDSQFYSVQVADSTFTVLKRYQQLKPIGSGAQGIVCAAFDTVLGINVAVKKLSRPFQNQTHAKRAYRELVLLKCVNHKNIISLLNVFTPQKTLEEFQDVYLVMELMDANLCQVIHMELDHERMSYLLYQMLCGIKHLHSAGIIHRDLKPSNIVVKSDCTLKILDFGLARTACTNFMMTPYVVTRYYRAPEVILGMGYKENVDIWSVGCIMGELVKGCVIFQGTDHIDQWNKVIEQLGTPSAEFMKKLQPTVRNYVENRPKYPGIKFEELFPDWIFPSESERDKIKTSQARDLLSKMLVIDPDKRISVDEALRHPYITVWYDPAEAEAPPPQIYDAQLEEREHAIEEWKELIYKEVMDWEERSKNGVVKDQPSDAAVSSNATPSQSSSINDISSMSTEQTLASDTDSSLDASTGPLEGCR
Eukaryotic elongation factor 2 kinase (Homo sapiens), sequence (O00418 whole entry): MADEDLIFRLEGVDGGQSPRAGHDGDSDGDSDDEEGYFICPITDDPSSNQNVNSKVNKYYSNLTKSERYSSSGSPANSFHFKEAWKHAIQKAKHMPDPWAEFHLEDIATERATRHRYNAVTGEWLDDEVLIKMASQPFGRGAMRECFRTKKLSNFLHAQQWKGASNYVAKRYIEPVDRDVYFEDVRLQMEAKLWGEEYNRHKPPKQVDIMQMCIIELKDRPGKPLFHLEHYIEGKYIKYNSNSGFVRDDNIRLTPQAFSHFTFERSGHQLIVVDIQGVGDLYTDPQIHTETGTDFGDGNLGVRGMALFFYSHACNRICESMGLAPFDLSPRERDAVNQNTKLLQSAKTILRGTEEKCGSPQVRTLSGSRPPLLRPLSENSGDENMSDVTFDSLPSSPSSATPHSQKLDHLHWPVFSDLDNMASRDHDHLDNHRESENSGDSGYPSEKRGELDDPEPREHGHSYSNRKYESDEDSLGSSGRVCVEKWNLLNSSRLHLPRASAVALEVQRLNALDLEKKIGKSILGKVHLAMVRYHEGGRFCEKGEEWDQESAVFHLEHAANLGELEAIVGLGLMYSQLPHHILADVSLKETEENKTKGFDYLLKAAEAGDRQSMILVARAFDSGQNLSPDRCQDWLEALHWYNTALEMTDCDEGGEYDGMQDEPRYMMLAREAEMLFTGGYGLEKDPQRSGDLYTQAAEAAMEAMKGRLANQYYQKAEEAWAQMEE
Mitogen-activated protein kinase kinase kinase 9 (Homo sapiens), sequence (P80192 whole entry, looked up): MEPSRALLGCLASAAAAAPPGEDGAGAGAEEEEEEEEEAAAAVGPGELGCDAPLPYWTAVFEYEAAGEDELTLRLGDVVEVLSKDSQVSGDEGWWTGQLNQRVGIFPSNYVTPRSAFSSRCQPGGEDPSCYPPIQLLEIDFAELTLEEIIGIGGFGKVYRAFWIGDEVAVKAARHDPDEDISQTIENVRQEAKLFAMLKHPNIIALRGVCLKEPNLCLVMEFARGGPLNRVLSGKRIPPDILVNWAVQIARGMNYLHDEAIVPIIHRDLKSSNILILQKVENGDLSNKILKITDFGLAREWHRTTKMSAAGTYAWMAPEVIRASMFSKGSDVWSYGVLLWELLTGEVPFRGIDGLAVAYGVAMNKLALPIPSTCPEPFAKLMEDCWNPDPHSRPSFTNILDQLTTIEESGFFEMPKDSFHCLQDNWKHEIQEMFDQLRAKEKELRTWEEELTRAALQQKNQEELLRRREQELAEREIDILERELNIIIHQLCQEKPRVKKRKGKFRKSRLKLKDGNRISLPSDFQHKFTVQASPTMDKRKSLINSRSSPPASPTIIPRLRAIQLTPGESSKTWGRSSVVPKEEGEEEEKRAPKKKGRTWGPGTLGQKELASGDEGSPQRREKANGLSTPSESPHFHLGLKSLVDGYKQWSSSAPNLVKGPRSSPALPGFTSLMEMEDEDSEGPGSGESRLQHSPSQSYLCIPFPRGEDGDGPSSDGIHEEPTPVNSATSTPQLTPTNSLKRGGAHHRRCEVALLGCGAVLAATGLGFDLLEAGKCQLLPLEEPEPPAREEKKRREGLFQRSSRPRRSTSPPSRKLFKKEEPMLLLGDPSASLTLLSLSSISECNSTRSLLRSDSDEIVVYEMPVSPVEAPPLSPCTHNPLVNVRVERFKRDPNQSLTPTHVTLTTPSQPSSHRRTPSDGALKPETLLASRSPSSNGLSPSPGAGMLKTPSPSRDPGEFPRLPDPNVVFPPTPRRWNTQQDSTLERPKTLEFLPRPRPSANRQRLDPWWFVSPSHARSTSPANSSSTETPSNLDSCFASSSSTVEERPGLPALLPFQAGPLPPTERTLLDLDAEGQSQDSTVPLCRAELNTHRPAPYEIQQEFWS
Mitogen-activated protein kinase 12 (Homo sapiens), sequence (P53778 whole entry): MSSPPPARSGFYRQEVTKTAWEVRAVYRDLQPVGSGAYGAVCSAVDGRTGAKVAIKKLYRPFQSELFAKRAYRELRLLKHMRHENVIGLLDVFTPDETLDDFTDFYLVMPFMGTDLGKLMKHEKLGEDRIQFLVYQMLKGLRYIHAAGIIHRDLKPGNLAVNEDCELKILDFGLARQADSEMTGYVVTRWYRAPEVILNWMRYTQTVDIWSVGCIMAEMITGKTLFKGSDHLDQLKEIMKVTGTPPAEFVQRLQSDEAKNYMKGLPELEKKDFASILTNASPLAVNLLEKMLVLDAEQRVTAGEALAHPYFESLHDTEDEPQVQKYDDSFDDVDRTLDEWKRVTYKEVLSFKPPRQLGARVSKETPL
Receptor tyrosine-protein kinase erbB-3 (Homo sapiens), sequence (P21860 whole entry): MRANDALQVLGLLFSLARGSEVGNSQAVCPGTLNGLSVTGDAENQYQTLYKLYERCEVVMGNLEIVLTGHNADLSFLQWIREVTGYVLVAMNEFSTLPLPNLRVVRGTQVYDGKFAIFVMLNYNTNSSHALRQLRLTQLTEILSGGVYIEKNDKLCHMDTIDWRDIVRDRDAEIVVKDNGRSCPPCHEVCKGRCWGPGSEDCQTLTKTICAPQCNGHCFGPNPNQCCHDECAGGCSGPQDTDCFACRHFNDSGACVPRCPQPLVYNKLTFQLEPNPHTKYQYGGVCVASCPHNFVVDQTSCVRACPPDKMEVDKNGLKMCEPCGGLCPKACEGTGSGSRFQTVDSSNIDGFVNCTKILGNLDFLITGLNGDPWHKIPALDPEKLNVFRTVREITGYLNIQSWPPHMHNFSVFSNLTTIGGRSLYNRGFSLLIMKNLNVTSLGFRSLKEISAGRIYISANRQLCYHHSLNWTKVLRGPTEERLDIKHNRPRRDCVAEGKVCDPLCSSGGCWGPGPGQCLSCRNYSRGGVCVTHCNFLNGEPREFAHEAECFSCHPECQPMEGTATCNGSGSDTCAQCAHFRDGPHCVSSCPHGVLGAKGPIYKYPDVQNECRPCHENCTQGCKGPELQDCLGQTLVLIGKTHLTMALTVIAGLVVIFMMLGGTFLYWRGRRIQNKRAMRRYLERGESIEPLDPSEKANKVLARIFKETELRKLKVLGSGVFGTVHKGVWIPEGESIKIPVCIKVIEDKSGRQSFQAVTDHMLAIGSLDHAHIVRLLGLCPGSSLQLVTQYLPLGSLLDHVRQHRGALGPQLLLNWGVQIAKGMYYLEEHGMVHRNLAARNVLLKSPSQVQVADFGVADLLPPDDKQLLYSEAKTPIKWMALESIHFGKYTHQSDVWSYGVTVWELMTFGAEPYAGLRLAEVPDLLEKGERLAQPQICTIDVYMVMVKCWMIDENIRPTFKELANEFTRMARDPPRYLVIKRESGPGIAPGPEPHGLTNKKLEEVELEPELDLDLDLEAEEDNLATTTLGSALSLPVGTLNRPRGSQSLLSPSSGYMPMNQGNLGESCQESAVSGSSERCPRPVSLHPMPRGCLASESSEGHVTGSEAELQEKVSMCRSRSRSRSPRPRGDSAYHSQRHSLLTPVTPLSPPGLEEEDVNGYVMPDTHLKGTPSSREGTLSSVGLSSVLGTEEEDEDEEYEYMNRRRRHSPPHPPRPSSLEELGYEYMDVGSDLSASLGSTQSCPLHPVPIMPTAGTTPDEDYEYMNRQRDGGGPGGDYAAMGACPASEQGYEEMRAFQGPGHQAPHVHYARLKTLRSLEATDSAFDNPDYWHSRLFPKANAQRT
Dual specificity tyrosine-phosphorylation-regulated kinase 3 (Homo sapiens), sequence (O43781 whole entry): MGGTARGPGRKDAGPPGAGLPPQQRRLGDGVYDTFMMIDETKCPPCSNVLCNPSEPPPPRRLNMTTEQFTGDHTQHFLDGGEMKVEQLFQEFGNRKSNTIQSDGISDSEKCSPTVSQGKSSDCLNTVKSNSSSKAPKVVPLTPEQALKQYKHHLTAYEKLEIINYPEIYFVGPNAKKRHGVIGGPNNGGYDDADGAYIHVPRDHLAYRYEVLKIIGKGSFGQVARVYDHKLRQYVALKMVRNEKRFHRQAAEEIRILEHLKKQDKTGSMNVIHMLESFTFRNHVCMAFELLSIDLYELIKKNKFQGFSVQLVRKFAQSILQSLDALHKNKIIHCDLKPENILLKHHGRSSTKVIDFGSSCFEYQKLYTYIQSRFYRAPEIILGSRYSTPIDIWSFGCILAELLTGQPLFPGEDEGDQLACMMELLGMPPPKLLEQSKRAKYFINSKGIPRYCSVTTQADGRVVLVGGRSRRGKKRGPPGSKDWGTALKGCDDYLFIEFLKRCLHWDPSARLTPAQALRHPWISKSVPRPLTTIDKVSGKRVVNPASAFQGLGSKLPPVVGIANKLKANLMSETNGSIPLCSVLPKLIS

- Activity [1]: 70%
- Activity [2]: 32%
- Activity [3]: 92%
- Activity [4]: 96%
- Activity [5]: 87%
- Activity [6]: 89%
- Activity [7]: 93%
- Activity [8]: 89%
- Activity [9]: 32%
- Activity [10]: 96%
- Activity [11]: 90%
- Activity [12]: 94%
- Activity [13]: 78%
- Activity [14]: 95%
- Activity [15]: 2.9%
Structure (SMILES): COc1ccccc1-n1c(-c2cc(O)ccc2C)cn2c3c(=O)[nH]c(=O)n(C)c3nc12

- Activity [16]: 52%
- Activity [17]: 109%
- Activity [18]: 102%
- Activity [19]: 115%
- Activity [20]: 93%
- Activity [21]: 92%
- Activity [22]: 85%
- Activity [23]: 101%
- Activity [24]: 94%
- Activity [25]: 92%
- Activity [26]: 124%
- Activity [27]: 12%
Structure (SMILES): COc1ccccc1-n1c(-c2ccccc2C)cn2c3c(=O)[nH]c(=O)n(C)c3nc12
